Data set [1] relates to HEK293. The data set is described as follows: Modulation of recombinant human FGF141b (1 to 252 residues)-recombinant human Nav1.6 C-terminal tail (1763 to 1976 residues) protein-protein interaction expressed in HEK293 cells assessed as relative luminescence value at 50 uM measured at 2 mins interval for 20 mins by split-luciferase complementation assay relative to control. Type of data set: cell-based. Conditions: time min 2-20. An outline of the steps: (§1)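 Double-stable HEK293 line expressing CLuc-FGF14 and CD4-Nav1.6-C-tail-NLuc, kept on G418 and puromycin. Cells seeded for 24 h, then given compound for 1 h in serum-free, phenol red-free DMEM/F12 with a final 0.5% DMSO: 50 μM for screening, 0.25–100 μM over eight concentrations for dose-response; n = 4. D-luciferin added and read every 2 min for 20 min at 37 °C. Peak luminescence expressed as percent of per-plate DMSO mean (n = 32). IC50 from four-parameter nonlinear fit. At least 3 experiments.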

Data set [2] deals with HEK293. The data set is described as follows: Modulation of recombinant human FGF141b (1 to 252 residues)-recombinant human Nav1.6 C-terminal tail (1763 to 1976 residues) protein-protein interaction expressed in HEK293 cells measured at 2 mins interval for 20 mins by split-luciferase complementation assay relative to control. Type of data set: cell-based. Conditions: filed as modulator, time min 2-20. An outline of the steps: as §1

Data set [3] concerns HEK293. Kind of data set: Inhibition of full-length Photinus pyralis luciferase transfected in HEK293 cells at 25 uM incubated for 1 hrs by split-luciferase complementation assay. Type of data set: cell-based. An outline of the steps:
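HEK293 cells transfected with full-length Photinus pyralis luciferase, then treated 1 h with 25 μM compound (n = 4) or 0.5% DMSO (n = 32). Luminescence read after D-luciferin addition, as in the LCA, normalized to per-plate DMSO controls. One-way ANOVA with Dunnett's test.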

Data set [4] addresses T1, Sodium channel protein type 8 subunit alpha (Homo sapiens, UniProt Q9UQD0). The data set is described as follows: Binding affinity to human recombinant Nav1.6 C-terminal domain expressed in Escherichia coli BL21 assessed as assessed as induction of protein denaturation by measuring change in melting temperature at 10 uM by fluorescent dye based thermal shift assay. The following applies: filed as modulator, dose 50.0 µM.
Target sequence in this assay (Q9UQD0 whole entry, looked up, the tested form may be a part): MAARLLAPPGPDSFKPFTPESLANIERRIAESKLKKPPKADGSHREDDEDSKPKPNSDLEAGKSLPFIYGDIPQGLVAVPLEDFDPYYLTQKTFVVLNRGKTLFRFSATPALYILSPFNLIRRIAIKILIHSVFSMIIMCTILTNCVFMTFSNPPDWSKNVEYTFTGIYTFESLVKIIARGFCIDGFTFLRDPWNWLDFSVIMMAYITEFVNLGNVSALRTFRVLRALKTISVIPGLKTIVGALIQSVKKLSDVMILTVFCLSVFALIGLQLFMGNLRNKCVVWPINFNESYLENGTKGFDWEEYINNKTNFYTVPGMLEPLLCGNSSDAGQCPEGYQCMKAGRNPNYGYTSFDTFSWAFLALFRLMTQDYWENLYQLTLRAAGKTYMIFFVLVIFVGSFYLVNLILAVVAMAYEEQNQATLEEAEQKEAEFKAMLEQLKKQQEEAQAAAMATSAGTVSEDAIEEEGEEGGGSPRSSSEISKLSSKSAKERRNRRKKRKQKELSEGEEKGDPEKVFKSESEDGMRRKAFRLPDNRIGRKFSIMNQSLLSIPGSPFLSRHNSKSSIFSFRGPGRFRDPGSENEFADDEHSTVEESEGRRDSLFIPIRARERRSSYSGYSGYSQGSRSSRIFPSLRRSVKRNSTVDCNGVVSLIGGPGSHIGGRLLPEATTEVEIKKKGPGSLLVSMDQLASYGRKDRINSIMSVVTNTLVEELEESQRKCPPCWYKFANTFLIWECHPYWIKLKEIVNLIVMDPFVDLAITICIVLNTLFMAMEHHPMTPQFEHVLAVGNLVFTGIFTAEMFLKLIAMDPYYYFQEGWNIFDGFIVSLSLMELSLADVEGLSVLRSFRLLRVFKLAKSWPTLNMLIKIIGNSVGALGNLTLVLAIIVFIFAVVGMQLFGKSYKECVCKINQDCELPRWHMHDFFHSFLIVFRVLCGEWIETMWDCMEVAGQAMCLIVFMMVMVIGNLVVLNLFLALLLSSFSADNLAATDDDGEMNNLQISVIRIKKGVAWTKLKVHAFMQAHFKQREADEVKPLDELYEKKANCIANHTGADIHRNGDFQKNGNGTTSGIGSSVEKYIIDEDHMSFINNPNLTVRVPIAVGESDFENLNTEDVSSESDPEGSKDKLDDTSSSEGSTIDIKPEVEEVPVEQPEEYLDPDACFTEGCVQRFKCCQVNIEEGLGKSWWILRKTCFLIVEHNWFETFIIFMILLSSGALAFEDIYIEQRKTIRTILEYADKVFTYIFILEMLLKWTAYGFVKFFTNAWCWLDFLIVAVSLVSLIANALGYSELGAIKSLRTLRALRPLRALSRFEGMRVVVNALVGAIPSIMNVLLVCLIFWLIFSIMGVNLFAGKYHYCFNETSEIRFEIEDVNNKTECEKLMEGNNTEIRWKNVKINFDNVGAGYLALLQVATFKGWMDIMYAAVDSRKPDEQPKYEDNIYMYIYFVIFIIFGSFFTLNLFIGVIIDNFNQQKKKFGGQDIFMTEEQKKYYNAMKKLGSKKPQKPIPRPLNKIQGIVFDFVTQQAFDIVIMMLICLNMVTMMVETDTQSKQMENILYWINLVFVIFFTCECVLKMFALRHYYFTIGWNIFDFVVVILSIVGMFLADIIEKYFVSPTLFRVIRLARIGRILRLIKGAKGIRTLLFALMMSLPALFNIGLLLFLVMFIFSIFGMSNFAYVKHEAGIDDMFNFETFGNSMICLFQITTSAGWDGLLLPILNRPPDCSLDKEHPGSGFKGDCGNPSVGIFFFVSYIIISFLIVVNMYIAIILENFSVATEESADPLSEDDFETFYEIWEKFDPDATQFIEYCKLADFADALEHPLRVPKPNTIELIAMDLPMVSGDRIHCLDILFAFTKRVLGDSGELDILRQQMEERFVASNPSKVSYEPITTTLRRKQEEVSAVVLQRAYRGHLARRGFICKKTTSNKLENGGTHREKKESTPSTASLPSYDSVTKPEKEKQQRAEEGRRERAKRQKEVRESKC

For data set [5], the target named is T1, Sodium channel protein type 8 subunit alpha. The data set is described as follows: Binding affinity to human recombinant Nav1.6 C-terminal domain expressed in Escherichia coli BL21 assessed as association rate constant by SPR analysis. The following applies: filed as modulator. An outline of the steps: (§2)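 Biacore T100 runs with FGF14 (17,896 RU) or Nav1.6 C-tail (6,800 RU) amine-coupled on CM5 at pH 5.5. Compounds at 0.195–200 μM in PBS, 0.005% Tween-20, 2% DMSO; 50 μL/min at 25 °C. 120 s association, 150 s dissociation, DMSO calibration, blank subtraction. Rates from a Langmuir 1:1 fit; KD averages the kinetic and steady-state values. At least duplicate experiments.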
Target sequence in this assay (Q9UQD0 whole entry, looked up, the tested form may be a part): as above

Data set [6] in a line: Modulation of recombinant human FGF141b (1 to 252 residues)-recombinant human Nav1.6 C-terminal tail (1763 to 1976 residues) protein-protein interaction expressed in HEK293 cells measured at 2 mins interval for 20 mins by split-luciferase complementation assay. Format: cell-based. An outline of the steps: as §1
In data set [7] the test system is HEK293. The data set is described as follows: Cytotoxicity against HEK293 cells assessed as reduction in cell viability measured after 18 hrs by celltiter-blue assay. Conditions: human, hek293, 18 h. (Alamar Blue is a resazurin reagent that responds to reducing activity.)
Data set [8] concerns the target T1, Sodium channel protein type 8 subunit alpha. Kind of data set: Binding affinity to human recombinant Nav1.6 C-terminal domain expressed in Escherichia coli BL21 assessed as dissociation constant by SPR analysis. An outline of the steps:
as §2
(In general: SPR reads the build-up and loss of mass on a sensor chip optically.)
Target sequence in this assay (Q9UQD0 whole entry, the tested form may be a part): as the sequence (Q9UQD0 whole entry, looked up, the tested form may be a part) above

Data set [9] shares this target. The data set is described as follows: Binding affinity to human recombinant Nav1.6 C-terminal domain expressed in Escherichia coli BL21 assessed as dissociation rate constant by SPR analysis. The following applies: filed as modulator. An outline of the steps: as §2
Target sequence in this assay (Q9UQD0 whole entry, looked up, the tested form may be a part): as above
Data set [10] has as its target T2, Fibroblast growth factor 14 (Homo sapiens) (UniProt Q92915).
T2 sequence (whole entry): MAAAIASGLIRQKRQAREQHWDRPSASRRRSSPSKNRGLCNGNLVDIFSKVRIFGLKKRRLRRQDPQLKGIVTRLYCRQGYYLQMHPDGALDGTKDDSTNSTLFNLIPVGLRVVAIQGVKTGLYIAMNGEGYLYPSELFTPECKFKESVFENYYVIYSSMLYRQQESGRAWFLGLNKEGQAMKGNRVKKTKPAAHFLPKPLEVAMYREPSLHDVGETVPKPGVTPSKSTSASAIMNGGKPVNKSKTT
The data set is described as follows: Binding affinity to human recombinant FGF14 expressed in Escherichia coli BL21 assessed as assessed as induction of protein denaturation by measuring change in melting temperature at 50 uM by fluorescent dye based thermal shift assay. The following applies: filed as modulator.

Structures are written as SMILES. pIC50, pKd: −log10 of the molar value. Calls of active or inactive are those of the source. No cut-off for these calls is given here. Starred links: 1 amine or outer side, 2 acyl side, 3 side chain; linkers in the order of their positions; H or OH if unused. Residues, ends and D or L forms follow the SMILES beside them. *: point of attachment. Benzenesulfonyl(4-F) = O=S(=O)(c1ccc(F)cc1)*; NH(1-Adamantyl) = C1C2CC3CC1CC(N*)(C2)C3; Cyclohexanecarbonyl = O=C(C1CCCCC1)*; Fmoc = O=C(OCC1c2ccccc2-c2ccccc21)*; Benzoyl(4-F) = O=C(c1ccc(F)cc1)*; Piperazinyl(4-Me) = CN1CCN(*)CC1; Decanoyl = CCCCCCCCCC(=O)*; Cbz = O=C(OCc1ccccc1)*; NHcHex = C1CCC(N*)CC1; CO = O=C([*:1])[*:2]; OtBu = CC(C)(C)O*; X3 = OC1CN(*)C1; OAll = C=CCO*

Regarding `CC(C)C[C@H](NC(=O)[C@@H]1CCCN1C(=O)OCc1ccccc1)C(=O)N[C@@H](CCC(=O)OC(C)(C)C)C(=O)N[C@H](C(=O)NC1CCCCC1)C(C)C` (Cbz-PLE(OtBu)V-NHcHex), in data set [1], the Activity is 117%.
Consider `C=CCOC(=O)[C@@H](NC(=O)[C@H](CCC(=O)OC(C)(C)C)NC(=O)[C@H](CC(C)C)NC(=O)[C@@H]1CCCN1C(=O)OCc1ccccc1)C(C)C` (Cbz-PLE(OtBu)V-OAll), for which the values for the Activity in [1] (filed as modulator) and in data set [7] were 11.9% and “Non-Toxic”, respectively. In data set [2], the Efficacy came to 90.7%. Further, the inhibition result in data set [3] was “inactive”. Also, the ΔTm is -0.87 °C in data set [4] and 0.67 °C in [10]. In addition, the values for the K in data set [5] and in data set [9] were 2.57 10^5/M/s and 4.49 10^-3/s, respectively. Further, the pIC50 in [6] is 4.81. In [8], the pKd is < 3.70.
For the compound `COC(=O)[C@@H](NC(=O)[C@H](CCC(=O)OC(C)(C)C)NC(=O)[C@H](CC(C)C)NC(=O)[C@@H]1CCCN1C(=O)OCc1ccccc1)C(C)C` (Cbz-PLE(OtBu)V-OMe), the results for the Activity in data set [1] (filed as modulator) and in [7] were 39.8% and “Non-Toxic”, respectively. Moreover, the Efficacy in data set [2] was determined as 93.3%. The inhibition entry in [3] is “inactive”. Further, the negative-log IC50 (pIC50) in data set [6] is 4.65.
On to `CC(C)C[C@H](NC(=O)[C@@H]1CCCN1C(=O)OCc1ccccc1)C(=O)N[C@@H](CCC(=O)OC(C)(C)C)C(=O)N[C@H](C(=O)N1CC(O)C1)C(C)C` (Cbz-PLE(OtBu)V-X3), for which the Activity in [1] came to 112%.
Still for that read-out and setting: next, `CC(C)C[C@H](NC(=O)[C@@H]1CCCN1C(=O)OCc1ccccc1)C(=O)N[C@@H](CCC(=O)OC(C)(C)C)C(=O)N[C@H](C(=O)NC12CC3CC(CC(C3)C1)C2)C(C)C` (Cbz-PLE(OtBu)V-{NH(1-Adamantyl)}): 81.5%; `CC(C)C[C@H](NC(=O)[C@@H]1CCCN1C(=O)OCc1ccccc1)C(=O)N[C@@H](CCC(=O)OC(C)(C)C)C(=O)N[C@H](C(=O)N1CCN(C)CC1)C(C)C` (Cbz-PLE(OtBu)V-{Piperazinyl(4-Me)}): 54.2%; `CC(C)C[C@H](NC(=O)[C@@H]1CCCN1C(=O)C1CCCCC1)C(=O)N[C@@H](CCC(=O)OC(C)(C)C)C(=O)N[C@H](C(N)=O)C(C)C` (Cyclohexanecarbonyl-PLE(OtBu)V-NH2): 104%.
With `CCCCCCCCCC(=O)N1CCC[C@H]1C(=O)N[C@@H](CC(C)C)C(=O)N[C@@H](CCC(=O)OC(C)(C)C)C(=O)N[C@H](C(N)=O)C(C)C` (Decanoyl-PLE(OtBu)V-NH2), the Activity in [1] is 114%.
On the same count and under the same terms, next, `COC(=O)[C@@H](NC(=O)[C@H](CCC(=O)OC(C)(C)C)NC(=O)[C@H](CC(C)C)NC(=O)[C@@H]1CCCN1C(=O)OCC1c2ccccc2-c2ccccc21)C(C)C` (Fmoc-PLE(OtBu)V-OMe): 76.9%.
On the same count and under the same terms, the result for `CC(C)C[C@H](NC(=O)[C@@H]1CCCN1)C(=O)N[C@@H](CCC(=O)OC(C)(C)C)C(=O)N[C@H](C(N)=O)C(C)C` (H-PLE(OtBu)V-NH2) reads 114%; that for `CC(C)C[C@H](NC(=O)[C@@H]1CCCN1S(=O)(=O)c1ccc(F)cc1)C(=O)N[C@@H](CCC(=O)OC(C)(C)C)C(=O)N[C@H](C(N)=O)C(C)C` ({Benzenesulfonyl(4-F)}-PLE(OtBu)V-NH2), 86.4%.
Take `CC(C)C[C@H](NC(=O)[C@@H]1CCCN1C(=O)c1ccc(F)cc1)C(=O)N[C@@H](CCC(=O)OC(C)(C)C)C(=O)N[C@H](C(N)=O)C(C)C` ({Benzoyl(4-F)}-PLE(OtBu)V-NH2): the inhibition entry in [3] was “inactive”. Moreover, the Activity entry in [7] is recorded as “Non-Toxic”.
With `CC(C)C[C@H](NC(=O)[C@@H]1CCCN1C(=O)NC12CC3CC(CC(C3)C1)C2)C(=O)N[C@@H](CCC(=O)OC(C)(C)C)C(=O)N[C@H](C(N)=O)C(C)C` ({NH(1-Adamantyl)-CO}-PLE(OtBu)V-NH2), the Activity in data set [1] came to 83.5%.

As a reminder, the ΔTm is the shift of the melting midpoint relative to a reference. What is called pIC50 is the IC50 on a negative log10 scale, so that one unit is a factor of ten. Broadly, the pKd is −log10 of the Kd, conventionally taken in molar units.

(Values after ChEMBL document CHEMBL4699573, “Design, Synthesis, and Pharmacological Evaluation of Analogues Derived from the PLEV Tetrapeptide as Protein-Protein Interaction Modulators of Voltage-Gated Sodium Channel 1.6” (J Med Chem, 2020).)
